PHOSPHO1 inh – inhibitors of human PHOSPHO1 phosphatase; Q8TCT1; recombinant PHOSPHO1, absorbance phosphatase assay; inhibition, % at 13.3 µM; 290,000 tested, 1.1% active; AID 1565; in the data active = inhibition above about 60%
Target sequence (Q8TCT1 whole entry, looked up): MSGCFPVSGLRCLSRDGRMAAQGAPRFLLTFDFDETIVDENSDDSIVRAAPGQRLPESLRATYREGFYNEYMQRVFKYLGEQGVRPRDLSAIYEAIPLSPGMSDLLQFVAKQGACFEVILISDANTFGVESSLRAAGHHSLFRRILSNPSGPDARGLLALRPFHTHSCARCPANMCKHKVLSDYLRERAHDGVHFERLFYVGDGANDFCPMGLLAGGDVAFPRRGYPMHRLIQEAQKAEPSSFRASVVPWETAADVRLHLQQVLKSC
ALR H2O2 inh – inhibitors of human sulfhydryl oxidase ALR | P55789 | purified ALR, DTT oxidation, H2O2 HRP-luminol luminescence | AID 485317 | inhibition, % (test concentration not listed) | 290,000 tested, 3.8% active;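 active = mean replicate inhibition above about 79%, with every replicate also reaching it, limit read from the data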
Target sequence (P55789 whole entry, looked up): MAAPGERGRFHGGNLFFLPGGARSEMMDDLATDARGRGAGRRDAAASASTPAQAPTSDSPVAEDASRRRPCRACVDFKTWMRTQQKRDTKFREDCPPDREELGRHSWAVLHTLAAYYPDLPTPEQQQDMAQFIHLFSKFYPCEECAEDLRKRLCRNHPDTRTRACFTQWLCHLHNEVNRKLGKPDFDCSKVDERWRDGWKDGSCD
AI-2 QS modul – Vibrio harveyi AI-2 quorum sensing modulation; 300,000 tested, 0.4% active; AID 2094; activity change, % at 7.5 µM; Vibrio harveyi JMH597 AI-2 luminescence/OD600 ratio, 9 h; hits give low values; strain lacks LuxN and CqsS sensors; 0 = neutral-control median; in the data active = activity change below about -75%, passing the limit was not always enough;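 note: luminescence divided by OD600 gain over 9 h not by final OD600 alone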
HSF1 activator – increases HSF-1 driven luciferase reporter signal | NIH3T3-HGL HSF-1 luciferase reporter, MG132, 8 h; 100% = twice DMSO control signal | activation, % at 9 µM | 300,000 tested, 1.7% active | AID 504408;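 active = mean replicate activation of at least 50% with a set share of replicates each reaching 50%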;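 note: 0% = median of the neutral control wells and 100% = twice that signal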
HCV core dimer – blocks dimerization of HCV core protein. TR-FRET GST/Flag-core106 dimerization, 1536-well. inhibition, % at 5 µM. AID 1899. 300,000 tested, 0.33% active;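 active = inhibition above the mean of all tested compounds plus 3 SD, set per screening campaign, cut at about 45% in these data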
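Assay system: tagged HCV core106 pair (GST and Flag); medium: KF-containing HEPES buffer, pH 7.45, DTT, CHAPS, BSA; also added: Eu donor and XL665 acceptor anti-tag antibodies; dosing: 5 µM single dose; timing: compound-protein-antibody incubation 4 h at 22.5 °C; signal: TR-FRET 671 and 617 nm emission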
HSF1 inhib – HSF1 inhibition; 300,000 tested, 0.77% active; activity change, negative = inhibition, % at 7.5 µM (by protocol); NIH3T3-HGL HSE-luciferase, MG132-induced, luminescence 8 h; hits give low values;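 active = more than half of replicate wells show activity change below -50%, luminescence cut by over half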;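 note: luciferase reports HSF-1 transcriptional activity via heat shock element; 0% = median of DMSO wells and -100% = zero luminescence signal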
* = called active by the depositor; . = no result shown. Only some compounds are listed: those with a hit (about 6.8% of all), similar ones and a draw of the others.

SMILES | PHOSPHO1 inh | ALR H2O2 inh | AI-2 QS modul | HSF1 activator | HCV core dimer | HSF1 inhib
Cc1cc(C)c2c(N)c(C(=O)Nc3cccc(C)c3C)sc2n1 | . | 23.6 | 53.1 | 52.4* | -0.5 | 13.2
C/C(CC(=O)Nc1ccccn1)=N\NC(=O)c1cnccn1 | 23.7 | -12.1 | 2.4 | 19.5 | -3.8 | 1.5
CCc1cc2c(=O)n(Cc3ccco3)c(SCC(=O)NCC3CCCO3)nc2s1 (configuration not stated) | -19.4 | 2.4 | 16.4 | 17.6 | -3.6 | 0.5
CCN(CC)c1ccc(C=C2C(=O)OC(c3ccccc3)OC2=O)cc1 (configuration not stated) | -3.0 | 25.9 | 12.7 | -6.5 | 5.1 | -0.3
Clc1ccccc1-c1nc2ccccc2[nH]1 | . | 0.2 | 5.2 | . | 1.3 | 21.4
N#Cc1c(-c2ccccc2Cl)cc(C2CC2)nc1N | 83.5* | -2.7 | . | . | -0.1 | .
COC(=O)c1ccc(NC(=O)C(=O)c2cccn2C)cc1 | 35.8 | . | -10.3 | 60.7* | 4.8 | 20.0
CCc1nc(N2CCN(S(=O)(=O)c3ccc(Br)cc3)CC2)c2c(C)c(C)sc2n1 | . | -7.3 | 37.7 | 76.7* | 9.7 | 42.3
COc1cccc(-n2nc(C(N)=O)c(O)cc2=O)c1 | 28.5 | -2.9 | 18.1 | 2.5 | 1.0 | -4.2
CC(=O)c1ccc(-c2ccc(C(=O)NC3CC(C)(C)NC(C)(C)C3)o2)cc1 | . | 98.0* | 13.3 | -10.1 | 1.9 | 5.8
Cc1cc(C)n2c(SCC(=O)N(CC(C)C)c3c(N)n(CC(C)C)c(=O)[nH]c3=O)nnc2n1 | -11.2 | . | 9.1 | 44.4 | -0.6 | 5.8
Cc1ccc(C2C(C#N)=C(N)N(c3cccnc3)C3=C2C(=O)CCC3)c(C)c1 (configuration not stated) | 39.4 | 23.9 | -0.9 | 26.6 | -1.6 | 8.1
O=C(COC(=O)c1ccccc1Nc1ccccc1)NCc1ccccc1 | -1.8 | 97.3* | 35.3 | -0.1 | -4.2 | 7.4
Cc1csc(Nc2ccccc2)[n+]1C | 12.4 | 98.0* | 7.8 | -9.8 | -6.7 | -7.4
Cc1cccc(-c2nc(CNC(=O)c3ccco3)cs2)c1 | . | -2.3 | -20.3 | 29.1 | 0.3 | 20.1
CC(C)(C)c1cnnn1-c1ccc(C(=O)CCl)cc1 | -18.6 | 1.8 | 49.2 | -67.4 | 7.3 | -57.2*
COc1cccc(NC(=O)CN(C)C(C)C(=O)Nc2cc([N+](=O)[O-])ccc2Cl)c1 (configuration not stated) | 24.1 | -21.1 | 16.5 | 46.5 | 3.2 | 21.1
CC(=O)Nc1ccc(SCC(=O)c2ccc(Br)s2)cc1 | -19.4 | 99.1* | 0.3 | 22.5 | -18.1 | 4.4
COc1ccc(OC)c(CCNC(=O)CC2(CC3=NS(=O)(=O)c4ccccc4N3)CCCC2)c1 | 25.4 | -0.1 | 35.8 | 3.3 | 3.3 | 2.0
Oc1c(Br)cc(Br)cc1CNc1ccc(F)cc1 | -0.1 | 97.6* | 10.8 | 13.4 | -0.1 | -3.2
CC(C(=O)NCCS(=O)(=O)c1ccc(Br)cc1)S(=O)(=O)c1ccc(Cl)cc1 (configuration not stated) | 11.4 | -0.1 | 12.9 | -4.3 | 7.3 | 8.6
Cc1nc(NS(=O)(=O)c2ccc(Cl)s2)c2c3c(sc2n1)CCCC3 | 13.9 | 2.2 | 0.1 | -3.8 | 9.8 | -2.4
COc1cc(NC(=O)CSc2nc3c(c(=O)n(C)c(=O)n3C)n2C)cc(OC)c1 | 15.1 | -7.6 | 7.9 | -0.9 | -2.3 | -1.7
COc1ccc(Br)cc1CNc1ccc2[nH]c(=O)[nH]c2c1 | 32.2 | 98.8* | 5.4 | -5.9 | -28.9 | 2.7
O=C(Cn1nnc(-c2ccccc2Cl)n1)NCc1ccc2c(c1)OCO2 | 21.5 | -6.2 | 5.9 | -5.8 | 1.6 | 3.4
SMILES | PHOSPHO1 inh | ALR H2O2 inh | AI-2 QS modul | HSF1 activator | HCV core dimer | HSF1 inhib
COc1ccc(NC(=O)c2csc3c2CCCC3)cc1 | 10.7 | 1.0 | 7.2 | 53.1* | -1.3 | 34.1
Cc1cc(C)c(NC(=O)COc2nncc3ccccc23)c(C)c1 | -9.0 | -18.5 | 16.3 | 37.0 | 1.2 | 10.8
CCc1nnc(SCC(=O)N2CCCC(N3CCN(c4ccccc4C)CC3)C2)o1 (configuration not stated) | 5.1 | 11.3 | 26.0 | 12.6 | 0.1 | -1.9
COc1cccc(C2/C(=C(/O)c3ccc4c(c3)OCO4)C(=O)C(=O)N2CCN2CCOCC2)c1 (configuration not stated) | 42.8 | -1.1 | -4.5 | -3.0 | 6.8 | 8.1
Cc1ccc(NC(=O)C2CCCN2C(=O)OCc2ccccc2)c(O)c1 (configuration not stated) | 26.6 | 86.4* | 11.1 | -3.4 | 2.0 | -7.2
CCOC(=O)c1ccc(NC(=O)CCC(=O)NCc2ccco2)cc1 | 34.0 | 0.6 | 10.4 | 6.1 | 7.6 | 4.3
NC(=O)C1=C[C@H](C2CCCCC2)C[C@H](OCc2ccc(CO)cc2)O1 | 39.7 | 21.9 | -3.2 | -42.3 | 0.1 | -24.2
c1ccc(NNC2=NCCCCC2)cc1 | 56.5 | 98.7* | -1.5 | 3.2 | -4.0 | -5.3
O=C(CCc1nc(-c2cccs2)no1)NCc1ccc(F)cc1Cl | -13.9 | . | 33.0 | -88.4 | 22.6 | -85.5*
COc1ccc2c(CC(=O)Nc3nccs3)coc2c1 | 39.7 | -3.4 | 9.9 | 72.5* | 4.6 | 19.2
Nc1ccc2nc(-c3ccc(N)c(Cl)c3)[nH]c2c1 | 3.4 | 99.0* | 38.3 | 10.0 | -29.0 | 2.1
O=C(/C=C/c1ccc(NC(=O)c2ccccc2-c2ccccc2C(=O)O)cc1)c1ccccc1 | 18.9 | 98.4* | 53.2 | -48.7 | 35.3 | -33.2
Cc1ccc2c(c1)c(=O)c1c3n2CCN(C(=O)CCl)C3CC1 (configuration not stated) | 79.6* | -19.7 | 19.1 | -7.7 | 47.0* | -6.8
CCOC(=O)c1ccc(Nc2cnc3ccccc3n2)cc1 | 42.1 | . | 21.3 | 55.8* | -9.4 | 32.1
COc1ccc(N2CCN(CCCNC(=O)C(=O)c3c(C)[nH]c4ccccc34)CC2)cc1 | 54.3 | 31.9 | 40.3 | -0.9 | 0.3 | -10.5
COc1cc(/C=C/CN2CCN(CCC(C)C)C(CCO)C2)ccc1O (configuration not stated) | 26.2 | 94.0* | 15.3 | -5.1 | -4.7 | -8.8
S=C(c1ccc(-c2ccc(Cl)cc2Cl)o1)N1CCCC1 | 29.8 | 95.8* | 12.7 | 46.3 | 11.1 | 38.6
CCOc1ccc(Nc2nnc(Cc3ccc(OC)cc3)c(=O)[nH]2)cc1 | 16.5 | -11.9 | 32.1 | -9.1 | 5.2 | -14.9
Cc1nnc(SCC(=O)Nc2ccc(N(C)C)cc2)n(N)c1=O | 0.7 | 99.4* | 20.4 | 20.8 | -2.2 | 3.0
CCNc1nc(NC(C)C)nc(Oc2ccc(/C=N/O)cc2)n1 | 2.1 | -5.9 | -9.1 | 5.8 | 1.9 | -2.0
Cc1ccc(N(C(=O)c2csnn2)C(C(=O)NC2CCCCC2)c2ccncc2)cc1 (configuration not stated) | 46.2 | 1.9 | 7.0 | 11.1 | -11.4 | 7.8
Cc1ccc(SCC(=O)Nc2ccc(S(=O)(=O)Nc3ncccn3)cc2)cc1 | 49.8 | 89.5* | -58.7 | -7.3 | 12.9 | -5.2
O=C(Nc1ccc(N=Nc2ccccc2)cc1)c1ccc(Cl)cc1Cl | 4.1 | -2.6 | 18.7 | -8.8 | -0.7 | 0.8
CCOc1ccc(NC(=O)Cn2nnc(C(=O)NCc3ccco3)c2N)cc1 | 25.5 | -3.7 | 24.7 | 56.5* | -2.4 | 27.2

High-throughput results deposited in PubChem BioAssay by several laboratories.
